Article PMC4143156 (Journal of immunology (Baltimore, Md. : 1950), 2008)
Read-outs that look alike come from different tables or passages of the source.

Assays:
[1] = target: Water soluble DQ2 (sDQ2), thrombin-cleaved (human); assay: peptide dissociation followed by MALDI-TOF MS
water soluble DQ2 (sDQ2) = water soluble DQ2 (sDQ2) (Homo sapiens, UniProt P01909+P01920, A45G/A70V/D89A/E106A/E77G/E98D/H199R/L107V/N214S/P84L/P87L/T103K/T109R/T172A/T60S/V78E/V99I/Y58L/Y62S/Y69I/Y79F); assay type: binding; conditions: ratio of t1/2 without DM to t1/2 with 6 μM DM; sDQ2 complexes
water soluble DR3 (sDR3) [2] = target: water soluble DR3 (sDR3) (Homo sapiens, UniProt P01903+P01911, A100K/A102G/A103R/A169T/F55Y/I96L/K41T/L162R/M171V/P40S/Q125H/Q178H/Q39Y/R42S/S66N/T106N/W38E/Y61H); assay type: binding; conditions: ratio of t1/2 without DM to t1/2 with 6 μM DM; sDR3 complex; listed as DR3-CLIP1
Summary of the method: (§1)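 Incubated at 37°C, pH 5.0 citrate phosphate, ±6 μM soluble DM, with 35 μM competitor MT 65kDa 3-13; stopped with cold pH 7.2 buffer. Released peptides were quantified by MALDI-TOF MS against added isotopic indicator peptides.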

water soluble DR3 (sDR3) [3] = assay type: binding, human; conditions: pH 5, without DM
Summary of the method: as §1

[4] = target: HLA-DQ2 (DQA1*0501, DQB1*0201) (Homo sapiens, UniProt P01909+P01920, A45G/A70V/D89A/E106A/E77G/E98D/H199R/L107V/N214S/P84L/P87L/T103K/T109R/T172A/T60S/V78E/V99I/Y58L/Y62S/Y69I/Y79F); conditions: DQ2 affinity purified from B-LCL; ref [3],[4]; cited from earlier work
[5] = target: Water soluble DR3 (sDR3), thrombin-cleaved (human); assay: peptide dissociation followed by MALDI-TOF MS
[6] = target: HLA-DQ2 (DQA1*0501, DQB1*0201) (human (endogenous in B-LCL)); assay: affinity purification with mass spectrometry
[7] = target: HLA-DQ2 (DQA1*0501, DQB1*0201) (human (endogenous in B-LCL)); assay: affinity purification with mass spectrometry; remark: listed apart in the source
[8] = target: HLA-DR3 (DRA1*0101, DRB1*0301) (human (endogenous in B-LCL)); assay: affinity purification with mass spectrometry

CLIP2 released peptide of sDQ2-CLIP2
t1/2 of DM-mediated dissociation (6 μM DM) [1]: 5 h | t1/2 of spontaneous dissociation [1]: 142 h

RDSGPVSKMRMATPLLMQAGAGSLVPR [CLIP1]
DM-mediated increase in dissociation (water soluble DQ2 (sDQ2)): 16x | DM-mediated increase in dissociation (water soluble DR3 (sDR3) [2]): 246x | Faster spontaneous release from DR3 compared to CLIP1 and CLIP2 from sDQ2 (water soluble DR3 (sDR3) [3]): 2 fold

RDSGMATPLLMQALPM GALGAGSLVPR [CLIP2]
DM-mediated increase in dissociation (water soluble DQ2 (sDQ2)): 28x | IC50 values/affinity for DQ2 compared to conventional CLIP (CLIP1) peptides [4]: lower

CLIP1 M91A released peptide of sDQ2-CLIP1 M91A
t1/2 of DM-mediated dissociation (6 μM DM) [1]: 0.7 h | t1/2 of spontaneous dissociation [1]: 13.1 h

RDSGPVSKPRMATPLLMQAGAGSLVPR [CLIP1 M91P]
DM-mediated increase in dissociation (water soluble DQ2 (sDQ2)): 11x

CLIP1 M91P released peptide of sDQ2-CLIP1 M91P
t1/2 of DM-mediated dissociation (6 μM DM) [1]: 8.9 h | t1/2 of spontaneous dissociation [1]: 93.6 h

CLIP1 released peptide of sDQ2-CLIP1 and sDR3-CLIP1
t1/2 of DM-mediated dissociation (6 μM DM) [1]: 9 h | t1/2 of spontaneous dissociation [1]: 144 h | t1/2 of DM-mediated dissociation (6 μM DM) [5]: 0.25 h | t1/2 of spontaneous dissociation [5]: 61.5 h

RDSGPVSKARMATPLLMQAGAGSLVPR [CLIP1 M91A]
DM-mediated increase in dissociation (water soluble DQ2 (sDQ2)): 19x

MATPLLMQALPMGALP [Ii93-108]
pmol of peptide eluted from 50 μg of affinity-purified class II [6]: 159 pmol | pmol of peptide eluted from 50 μg of affinity-purified class II [7]: 156 pmol

LPKPPKPVSKMRMATPLLMQA [Ii81-101]
pmol of peptide eluted from 50 μg of affinity-purified class II [8]: 106 pmol | pmol of peptide eluted from 50 μg of affinity-purified class II [6]: 31.5 pmol | pmol of peptide eluted from 50 μg of affinity-purified class II [7]: 88.4 pmol

LPKPPKPVSKMRMATPLLMQALPM [Ii81-104]
pmol of peptide eluted from 50 μg of affinity-purified class II [8]: 42.4 pmol

LPKPPKPVSKMRMATPLLMQALP [Ii81-103]
pmol of peptide eluted from 50 μg of affinity-purified class II [6]: 79.5 pmol | pmol of peptide eluted from 50 μg of affinity-purified class II [7]: 71.1 pmol

PKPPKPVSKMRMATPLLMQALP [Ii82-103]
pmol of peptide eluted from 50 μg of affinity-purified class II [8]: 113 pmol | pmol of peptide eluted from 50 μg of affinity-purified class II [6]: 16.5 pmol | pmol of peptide eluted from 50 μg of affinity-purified class II [7]: 36.8 pmol

MATPLLMQALPMGALPQ [Ii93-109]
pmol of peptide eluted from 50 μg of affinity-purified class II [7]: 3.8 pmol
